Assay results of several laboratories.
Compare with care: the assays were run in different laboratories.
Target: Serine/threonine-protein kinase TAO3 (TAOK3, Homo sapiens, UniProt Q9H2K8)
Sequence (Q9H2K8 1-898, as in one of the studies): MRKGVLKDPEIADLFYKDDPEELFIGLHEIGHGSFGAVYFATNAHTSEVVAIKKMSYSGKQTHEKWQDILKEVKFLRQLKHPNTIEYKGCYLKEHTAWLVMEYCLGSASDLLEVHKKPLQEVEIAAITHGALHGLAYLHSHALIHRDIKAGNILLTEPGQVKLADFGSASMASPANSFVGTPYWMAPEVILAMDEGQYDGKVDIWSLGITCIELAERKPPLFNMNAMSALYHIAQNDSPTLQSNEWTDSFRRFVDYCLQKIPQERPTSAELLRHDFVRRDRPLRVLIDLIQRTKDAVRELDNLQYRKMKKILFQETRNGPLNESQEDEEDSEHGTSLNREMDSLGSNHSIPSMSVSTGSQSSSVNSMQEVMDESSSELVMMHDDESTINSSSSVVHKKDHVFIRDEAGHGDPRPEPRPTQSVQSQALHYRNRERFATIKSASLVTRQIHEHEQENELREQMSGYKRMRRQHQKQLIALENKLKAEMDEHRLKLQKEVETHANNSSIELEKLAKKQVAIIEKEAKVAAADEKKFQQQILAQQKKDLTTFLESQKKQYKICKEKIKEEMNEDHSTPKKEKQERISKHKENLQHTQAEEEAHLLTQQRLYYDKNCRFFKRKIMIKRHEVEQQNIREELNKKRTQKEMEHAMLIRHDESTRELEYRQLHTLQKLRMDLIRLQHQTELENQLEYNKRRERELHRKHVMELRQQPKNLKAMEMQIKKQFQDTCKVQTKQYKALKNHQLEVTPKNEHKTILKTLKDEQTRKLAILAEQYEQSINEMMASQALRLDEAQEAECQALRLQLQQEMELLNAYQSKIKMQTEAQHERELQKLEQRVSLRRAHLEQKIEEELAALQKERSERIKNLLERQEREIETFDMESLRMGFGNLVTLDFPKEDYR

| SMILES | observed | technique | concentration | remaining binding [%] |
| --- | --- | --- | --- | --- |
| O=C(NCC1CCOCC1)c1n[nH]cc1NC(=O)c1c(F)cccc1F | binding | competition with immobilised ligand | 1 µM | 45 |
| CS(=O)(=O)c1cc(C2(NC(=O)c3cncc4c3cnn4-c3ccc(F)cc3)CC2)ccn1 | cell-free assay | competition with immobilised ligand | 1 µM | 97 |
| COc1ccnn2ncc(-c3ccnc(N(C)C)n3)c12 | binding |  | 1 µM | 82 |
| O=C(NCCCN1CCOCC1)c1ccc(Nc2ncc(Cl)c(-c3ccc(Cl)s3)n2)cc1 | binding | competition with immobilised ligand | 1 µM | 49 |
| C[C@H](c1ccnc(Nc2nc3ccc(-c4cc(N(C)C)ncn4)cc3[nH]2)c1)N1CCN(C(=O)CC(F)(F)F)CC1 | cell-free assay | competition with immobilised ligand | 0.1 µM | 41 |
| COc1cnc(Nc2cccc(S(N)(=O)=O)c2)nc1N1CCN(c2ccccc2)CC1 | binding | competition with immobilised ligand | 1 µM | 85 |
| CN1CCN(c2cnc3c(C4CCN(C(=O)c5ccc(OC(F)(F)F)cc5N)CC4)ncnc3c2)CC1 | cell-free assay | competition with immobilised ligand | 1 µM | 100 |
| C=CC(=O)N1CCC(C(=O)NCC(=O)N2CCN(c3nc(-c4cnc(N)nc4C(F)F)nc(N4CCOCC4)n3)CC2)CC1 | binding | competition with immobilised ligand | 1 µM | 77 |
| FC(F)(F)Oc1cccc(-c2cnc3ccc(-c4ccncc4)nn23)c1 | binding | competition with immobilised ligand | 5 µM | 72 |
| c1ccc(N2CCN(Cc3nc4ccccc4[nH]3)CC2)nc1 | binding | competition with immobilised ligand | 1 µM | 86 |
| O=C(c1ccc(Nc2nccc(-c3cc4ccccc4s3)n2)cc1)N1CCC(N2CCCC2)CC1 | binding | competition with immobilised ligand | 1 µM | 100 |
| CC1=C(C#N)[C@@H](c2ccc3[nH]nc(C)c3c2)C(C#N)=C(c2ccc(Cl)cc2)N1 | cell-free assay | competition with immobilised ligand | 1 µM | 100 |
| CN(CCCC(F)(F)F)c1nccc(-c2cnn3ncccc23)n1 | binding |  | 1 µM | 61 |
| CNCc1ccccc1-c1csc([C@@H](C)Nc2nc(C)nc3cc(OC)c(OC)cc23)c1 | cell-free assay | competition with immobilised ligand | 1 µM | 83 |
| CN(c1nccc(-c2cnn3ncccc23)n1)C1CC1 | binding |  | 1 µM | 54 |
| O=C(c1ccc(Nc2ncc(Cl)c(-c3ccc(Cl)s3)n2)cc1)N1CCC(N2CCCC2)CC1 | binding | competition with immobilised ligand | 1 µM | 49 |
| N[C@@H]1CCN(c2nccc(-c3cnn4ncccc34)n2)C1 | binding |  | 1 µM | 100 |
| C[C@@H](c1ccc(-n2cnc3c(N)ncnc32)cc1)N1CCc2nn(C)c(Cc3ccccc3)c2C1=O | binding | competition with immobilised ligand | 0.1 µM | 77 |
| C[C@@H]1CCN(c2nccc(-c3cnn4ncccc34)n2)C1 | binding |  | 1 µM | 90 |
| Cc1cc(NC(=O)c2cccc(S(F)(F)(F)(F)F)c2)cc(-n2ccn3nc(-c4cccnc4)cc23)c1 | cell-free assay | competition with immobilised ligand | 1 µM | 100 |
| Nc1ncc2c(n1)-c1c([nH]c3ccc(C#CC4CC4)cc13)CCCC2 | binding | competition with immobilised ligand | 1 µM | 89 |
| F[C@@H]1CCN(c2nccc(-c3cnn4ncccc34)n2)C1 | binding |  | 1 µM | 55 |
